System: MS2 coat protein
Test: apparent Kd, MS2 coat protein; higher = weaker binding; RNA-MaP array; FMN 200 µM where present
Method in brief: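 Two titrations, one without ligand and one with constant ligand, were run with SNAP-549-labelled MS2 coat protein from 0.7 or 1.5 nM, doubling to 3 µM. The targets were designs transcribed by stalled E. coli RNA polymerase on Illumina sequencing-chip clusters, in 100 mM Tris-HCl pH 7.5, 80 mM KCl, 4 mM MgCl2, BSA, DTT, yeast tRNA and Tween-20. The apparent Kd is the median of filtered per-cluster binding-curve fits, with green signal normalised to red-channel RNA signal and control-cluster median Fmax.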

[1] = designed as: OFF switch for flavin mononucleotide, no ligand
[2] = ligand present: flavin mononucleotide, designed as: OFF switch for flavin mononucleotide
[3] = designed as: ON switch for flavin mononucleotide, no ligand
[4] = ligand present: flavin mononucleotide, designed as: ON switch for flavin mononucleotide

| Sequence | apparent Kd [1] [nM] | apparent Kd [2] [nM] | apparent Kd [3] [nM] | apparent Kd [4] [nM] |
| --- | --- | --- | --- | --- |
| AAAUCGGCAGGAUAUACAUGAAAAUUAAAAAAAAAAAAAAAACAUGAGGAUCACCCAUGUAGAAGGGUCAAAAA | 88.9 | 89.2 | – | – |
| AUUAUAUAGGAAGGAUAUAGAAUAUUAUUUUAACAUGAGGAUCACCCAUGUAACCUUAUGUGUAGCUAGAAGGUCCAUUUGUUA | – | 315 | – | – |
| AUAAAUCAUGUAGGAUAUGCGUGGCGAAGCUAUGCAGAAGGACAUGAGGAUCACCCAUGUCUUUCCGUCUGCGUACAGACGGGA | 30.9 | 225 | – | – |
| UAACUGCAGAAGAUAAUAAUGAAUACAUGAGGAUCACCCAUGUAGGAUAUCGUCAGGAAUACUGACGAGAAGGACAUACUGCAG | 14.1 | 16.9 | – | – |
| GUCUCAGUUGGCUUCAAGGGCGGUCAGGAUAUGCUAACGUACAUGAGGAUCACCCAUGUCCAAGUGCAGAAGGGACAUACGCCA | – | – | 62.6 | 7.85 |
| UGCGGUAGAGGAUAUACGUAGAACUAGGUUCAUGUAAAACUACAUGAGGAUCACCCAUGUAGAAGGCUAUCGCU | 17 | 22.4 | – | – |
| UUGGACGUCGUAGGAUAUGUAGGAUAUUCCUACAUGAGGAUCACCCAUGUUGACAGGGAAGAAGGACAGAAGGACGAUGUCCAU | – | – | 17 | 4.01 |
| CAGUACUGAGGAUAUACAUGAGGAUCACCCAUGUGUUCCAGCUAGGAAUCUAGCAAAAGUAGAAGGCAGUACUG | 25.9 | 449 | – | – |
| GCAGCUAUUAUUAUACAUGAGGAUCACCCAUGUUACAUGUGUAAGGAUAUUGAUGUUUAUAUAAUCAAGAAGGUACGAUGCUGC | – | – | 12.6 | 8.59 |
| UACAUGAGGAUCACCCAUGUUUUGUCGUGUAUGGUAUUUAUCUAGGAUAUCAAUUUAAUUAUUUAUGAGAAGGAGAAUAUUAAU | 39.6 | 33.1 | – | – |
| AGCUGUGGCCGAGGAUAUCUAUCUCAAAUAACCGAAAUAUAAUCGGACAUGAGGAUCACCCAUGUAGAGAAGGCGGUCUCAGCA | 14.5 | 26.1 | – | – |
| UUGGACGUCGUAGGAUAUGUAGGAUAUUCCUACAUGAGGAUCACCCAUGUUGAUAUGGAAGAAGGACAGAAGGACGAUGUCCAU | – | – | 31.8 | 4.64 |
| GUACGGGAGGAGAAGGGCUAGGAGGUCCAGCUUAUGUGUGUUGCAACAUGAGGAUCACCCAUGUAGCAGGAUAUCCUCUGUACA | 46.3 | 332 | – | – |
| AAGGAGUGAGGAUAUGCUGCUCGUCACUUGCGUGAUGAGUAGCAGAAGGCACAUGAGGAUCACCCAUGUAAAAA | 41.5 | 49.7 | – | – |
| UUUCCGCGAGGAUAUGCGGGUUGUGCUUUUCAUUUUUUAUAACAUGAGGAUCACCCAUGUAGAAGGUGCUUCUG | 78.7 | 71.6 | – | – |
| CAGAUAAAAGUGUGGUCCUCGACAUGAGGAUCACCCAUGUACGAGGAUAUGUAAUAUACGGUAUAGCAGAAGGCGUAUGGGUGU | 37.7 | 36.2 | – | – |
| CCGCCUCUAGUCAGGAUAUUUACGGAAGAGCACGAAGAGAAGGGACAUGAGGAUCACCCAUGUUUGAUCACGGC | 30.5 | 31.4 | – | – |
| GGAUUACAUGAGGAUCACCCAUGUGAGGAUAUCGAUGUCCUCCCUCCCGUGCGGGACUCGAGAAGGCACUUGGA | 51.9 | 78.8 | – | – |
| UGACCCAUGACAUGAGAUGACAUGAGGAUCACCCAUGUGUACAAGGAUAUGUUGGUCGACGAUCGGCAGAAGGUGUAAUGGGAU | 56.6 | 282 | – | – |
| GGGCAAUAGUAGAAGGGAUAUACGAAAGGUAUAUCAGGAUAUACAUGAGGAUCACCCAUGUUCUAACAGUGAUAGUCCUCCCUA | 24.3 | 171 | – | – |
| AAGACGUAAGGAUAUAUUAUGGGACAAUGAAGGAAGAUAAAACAUGAGGAUCACCCAUGUAGAAGGUGCAAAGA | 45.9 | 41.5 | – | – |
| GUUUAGUGAGGAUAUGUGGCAUCGCCCGAGCGCGGUCGGCUACAGAAGGCACAUGAGGAUCACCCAUGUUUCUC | 38.6 | 585 | – | – |
| GAUUCACAUGAGGAUCACCCAUGUGAGGAUAUCUAGGUGCGGAGGCUAAGACCUCCAGAGAGAAGGCACAUGGC | 24.2 | 36.8 | – | – |
| GCUGCAUAGGCAGGAUAUGCAACAAUUCGAAUAAAAUAUAACGAAUUGACAUGAGGAUCACCCAUGUAGAAGGGCCUGUGCAGU | 18.6 | 20 | – | – |

| Sequence | apparent Kd [1] [nM] | apparent Kd [2] [nM] | apparent Kd [3] [nM] | apparent Kd [4] [nM] |
| --- | --- | --- | --- | --- |
| UGUCCAUAGCAGAAGGACAUAAAUUUCCAUGAAAACAUGAGGAUCACCCAUGUAGGAUAUGCUAUGGACUAAGAGCGAAAGCUC | 5.21 | 10.3 | – | – |
| AAAAGUAGAGGAUAUACAUGAGGAUCACCCAUGUAGAAAGGAAGUGUAUAUAUGGCGUGUAGAAGGCUGCAUGA | 38.3 | 39.2 | – | – |
| ACAACAAAGUGAGGAUAUACAUAAUUCAUAACUGUAGAAGGCACAAACCUCAAUACAUGAGGAUCACCCAUGUUAUAUAUCUAA | 34.8 | 38.5 | – | – |
| CGCGCGUCGACAGGAUAUACAGAUUGGCUCCGGUACAUGAGGAUCACCCAUGUAGAAGGGUCACGCACGGAUAGUACAUUAUUA | 8.44 | 28 | – | – |
| AAGUACGUAAAGAAGGCGCGGGCAACCAUUCUGCGAGGAUAUUUACAUGAGGAUCACCCAUGUGCAUGGGAUCGAGAAGAAUUG | 159 | 41.9 | – | – |
| ACCUGGAUAGGAUAUACAUGAGGAUCACCCAUGUGACUCAGGCCAGGGAAGUACUUCGGUAGAAGGGUCCAGUA | 18.2 | 20.7 | – | – |
| AUCAGCUCGUGAGGAUAUACAUGAUAGAUCGAUUAAUUAAUUAAUUUAACAUGAGGAUCACCCAUGUAGAAGGUACGAGCUGAU | 52.3 | 50.5 | – | – |
| GGCUCAUUUACAUUAAUGUGCUGACAGGAUAUCCACGGCGGUUCCUACAUGAGGAUCACCCAUGUGGAGAAGGGUCGCUAAUGG | 12.4 | 18.9 | – | – |
| CUGAUGUUAGGAUAUCAGGCACCCGCCACUGGCAGGGCGCAUGAGAAGGGACAUGAGGAUCACCCAUGUAGUAA | 25.2 | 60.1 | – | – |
| UAUUAUCACGAAGGAUAUGCUUACAUGAGGAUCACCCAUGUAUGUAUAUUGAUCCAGAGUUUUGAGCAGAAGGUCGUGAGUAAA | 41.8 | 250 | – | – |
| GGUGGUACAGAGAAGGCGCCGCAGCUCUUCCUCCCAUCCCAACGACAUGAGGAUCACCCAUGUAGCGAGGAUAUCUGUGCCAUC | 7.05 | 22.5 | – | – |
| CCCGUGUAAGGAUAUGACAAUGGUAUCUUCGGAUACCAUUGUCAGAAGGUACAUGAGGAUCACCCAUGUAACAC | 28.8 | 108 | – | – |
| AAUAAAAUGAUGUUACAUGAGGAUCACCCAUGUAAGUGAUGGAGAAGGUCCCACGACUUGGGCGGGAAGGAUAUUCAGAGCAUA | – | – | 16.8 | 10.3 |
| ACAUGAGGAUCACCCAUGUCUUUAUCCGAUUCUUCAUUUACGUAGGAUAUCGUCUAUACUAUCAUCGAGAAGGACGUUCUUUAA | – | – | 17.6 | 15.9 |
| AAAAGUUGAGGAUAUGGCUAUUUGGACAUGAGGAUCACCCAUGUGUCUAUGGCCCGGGUGCCAGAAGGUGAUUACU | 92.2 | 94.3 | – | – |
| CAGACGUGAGGAUAUCUGAUGUCUAACUUCGGUUAGACAUCAGAGAAGGCACAUGAGGAUCACCCAUGUCUGAA | 76.8 | 309 | – | – |
| CGUCCACAUGAGGAUCACCCAUGUGAGGAUAUCCAUACCCACAACCAAUACACAUUAUGGAGAAGGCACACACA | 20.2 | 19.9 | – | – |
| GUCAGCUCGUGAGGAUAUACAACACUGCUUCGGCAGUGUAUUAAGAUCACAUGAGGAUCACCCAUGUAGAAGGCCCGAGCUGAU | 10.2 | 139 | – | – |
| AUCUUGAGAGGAUAUACAUGAGGAUCACCCAUGUUGCUAACACCAUGAGCUCAUUUACGUAGAAGGCUCAUUUG | 18 | 18.6 | – | – |
| GCAUCGUCGACUGAUAAUGAGCCUAGAAGGCGGACAUGAGGAUCACCCAUGUCUGAUCCUCGGCCCGAGGAUAUAGGUUAAUGA | 12.1 | 8.65 | – | – |
| GUUGGAUGAGGAUAUCGAGGUUAGUACAUGAGGAUCACCCAUGUUAUCCAGGUGUCGGUUCGAGAAGGCAUUGGAC | 32.6 | 114 | – | – |
| GUAGCUAUCGGAGGAUAUUCAUAUCGGAAACGGACAUGAGGAUCACCCAUGUGGCGAAAGCCUUGGGAGAAGGCCGAUAGCUAC | – | – | 144 | 9.42 |
| CGCUGUCUCGCAGGAUAUGCAUUGGAUUACAAUGCAGAAGGGCGAUUACAUGAGGAUCACCCAUGUGUUGACAGUGAAGAAGAG | – | – | 114 | 21.6 |
| GGAUAGGACAGAGGAUAUACGUGCUAGAGAAACUAGCAAAAUUUCCUCACAUGAGGAUCACCCAUGUAGAAGGCUGUCCUAUCG | 14.5 | 543 | – | – |
